Compounds with a hit are over-represented: about 4.1% of the library has one in this group of screens.
KCNQ1 inh – inhibitors of human KCNQ1 channel, primary screen, cell-based, thallium flux, high-throughput | Potassium voltage-gated channel subfamily KQT member 1 (Homo sapiens), P51787 | CHO-K1 KCNQ1, FluxOR thallium flux fluorescence; active compounds read high | B-score at 10 µM | 310,000 compounds, 1.3% hits | AID 2642, 2010;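 active = compounds whose thallium flux B-score, printed positive for inhibition, exceeds three library SD while starting fluorescence stays within three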;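 note: channel opened by potassium depolarization with thallium stimulus after 20 min compound exposure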
KCC2 mod – KCC2 cotransporter modulators, thallium flux, primary screen, cell-based, HEK293 KCC2, FluoZin-2 fluorescence, MLSMR; KCC2 cells, thallium flux FluoZin-2 fluorescence; B-score of Tl+ flux slope (higher = more flux/activation; lower = inhibition) at 10 µM; 190,000 compounds, 2.2% hits; AID 1456, 2008;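 active = thallium flux slope and its plate-corrected score both differing from the plate sample mean at a set confidence after two filtering rounds, in either direction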;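 note: slope of fluorescence scaled to starting intensity during 10 to 20 s after thallium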
Target sequence (Q9H2X9 whole entry, looked up): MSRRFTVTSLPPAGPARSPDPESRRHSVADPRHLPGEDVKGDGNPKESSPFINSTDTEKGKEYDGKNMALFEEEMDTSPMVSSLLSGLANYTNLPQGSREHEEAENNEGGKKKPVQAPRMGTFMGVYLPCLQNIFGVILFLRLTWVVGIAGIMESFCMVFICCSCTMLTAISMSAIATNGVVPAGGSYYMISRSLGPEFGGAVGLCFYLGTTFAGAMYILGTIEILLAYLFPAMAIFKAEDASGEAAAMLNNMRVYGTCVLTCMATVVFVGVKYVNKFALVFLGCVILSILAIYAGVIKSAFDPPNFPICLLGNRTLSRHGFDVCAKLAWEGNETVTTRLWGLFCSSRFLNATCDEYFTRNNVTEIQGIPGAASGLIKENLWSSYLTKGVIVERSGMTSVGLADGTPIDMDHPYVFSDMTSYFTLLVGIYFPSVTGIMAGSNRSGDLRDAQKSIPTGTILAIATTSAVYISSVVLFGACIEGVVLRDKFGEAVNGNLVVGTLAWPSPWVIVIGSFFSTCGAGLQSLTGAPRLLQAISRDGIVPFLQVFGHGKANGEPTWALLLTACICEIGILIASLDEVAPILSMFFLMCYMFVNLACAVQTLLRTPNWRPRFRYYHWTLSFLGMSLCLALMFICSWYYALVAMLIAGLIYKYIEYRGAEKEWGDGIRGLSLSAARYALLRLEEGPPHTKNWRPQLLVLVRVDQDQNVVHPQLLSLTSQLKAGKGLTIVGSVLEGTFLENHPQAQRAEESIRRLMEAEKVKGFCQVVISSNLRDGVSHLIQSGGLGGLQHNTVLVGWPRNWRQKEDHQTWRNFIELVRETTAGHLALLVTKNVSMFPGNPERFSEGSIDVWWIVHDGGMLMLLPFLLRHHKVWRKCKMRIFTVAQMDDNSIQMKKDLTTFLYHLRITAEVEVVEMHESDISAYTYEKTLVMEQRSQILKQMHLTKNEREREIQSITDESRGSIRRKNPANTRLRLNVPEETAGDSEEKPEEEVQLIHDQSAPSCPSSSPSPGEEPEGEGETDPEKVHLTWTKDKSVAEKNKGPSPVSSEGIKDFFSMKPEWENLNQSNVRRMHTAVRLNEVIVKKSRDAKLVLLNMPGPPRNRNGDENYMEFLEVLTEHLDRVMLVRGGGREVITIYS
KCNK3 inh – human KCNK3 channel inhibitors, primary screen, CHO cells, FluxOR thallium flux, B-score; Potassium channel subfamily K member 3 (Homo sapiens), O14649; FluxOR fluorescence; active compounds read low; B-score at 10 µM; 340,000 compounds, 0.84% hits; AID 602410, 2012;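 active = B-score under library mean minus 4 SD, starting fluorescence ratio at most library mean plus 5 SD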;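 note: more negative B-score means stronger inhibition of thallium flux through KCNK3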
hERG protect – hERG rescue from dofetilide block, primary screen, cell-based, CHO-hERG, FluxOR thallium flux, dofetilide IC70. Voltage-gated inwardly rectifying potassium channel KCNH2 (Homo sapiens), Q12809. AID 1511, 2009. activation (rescue from dofetilide block), less the hit threshold, % at 10 µM. dofetilide IC70 present. 310,000 compounds, 0.51% hits;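 active = activation above the mean of controls blocked by dofetilide plus 5 SD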;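 note: thallium influx through hERG after potassium depolarization seen as dye fluorescence rise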
KCNQ1 act – potentiators or activators of KCNQ1 channel, primary screen, cell-based, thallium flux, high-throughput | AID 2648, 2010 | CHO-K1 KCNQ1, thallium flux FluxOR fluorescence; active compounds read high | Potassium voltage-gated channel subfamily KQT member 1 (Homo sapiens), P51787 | 310,000 compounds, 0.35% hits | B-score at 10 µM;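 active = fluorescence ratio B-score, a plate-corrected score, at least three library SD, with initial intensity B-score within 5 SD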
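Medium – assay buffer, equal DMSO in all wells · Material – CHO-K1 cell line with stable KCNQ1 potassium channel expression · Signal – kinetic FluxOR thallium fluorescence, 10-s 1-Hz baseline, 110-s post-stimulus read · Compound – single concentration per compound, DMSO matched to controls · Schedule – 37 °C overnight plating, 90-min dark dye load, 20-min compound pretreatment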
KCNK9 inh – KCNK9 potassium channel inhibitors, primary screen, HEK293 cells, thallium flux | 310,000 compounds, 1.2% hits | Potassium channel subfamily K member 9 (Homo sapiens), Q9NPC2 | B-score at 10 µM | FluxOR thallium flux fluorescence; active compounds read low;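 active = ratio B-score over 3 SD below the library mean, with starting fluorescence within 5 SD of its mean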;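 note: negative B-score means less thallium flux so channel inhibition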
KCNQ1 block val – KCNQ1 potassium channel inhibitors, confirmation, cell-based, Tl flux, duplicate | shares compounds with KCNQ1 inh | KCNQ1 cell line, FluxOR thallium flux fluorescence | AID 588353, 2011 | inhibition, % at 10 µM | 1,600 compounds, 93% hits;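 active = primary screen active, with duplicate mean exceeding buffer control mean plus 3 SD of buffer wells, cut at about 28% in these data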;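 note: 0% = buffer control ratio and 100% = XE991 inhibitor control ratio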
CHO Tl flux – thallium flux effects in parental CHO cells, counter-screen for KCNQ1 inhibitor project, cell-based, Tl flux; shares compounds with KCNQ1 inh; parental CHO-K1, FluxOR thallium flux fluorescence ratio; active compounds read low; zero means no signal rise above baseline; fluorescence ratio (Tl flux) at 10 µM; 1,600 compounds, 21% hits;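 active = mean of duplicate thallium-flux fluorescence ratios in parental host cells more than 5 SD below the buffer control mean, cut at about 0.38 in these data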;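 note: ratio is peak minus minimum fluorescence divided by baseline fluorescence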
KCNQ1 ephys val – KCNQ1 channel inhibitors, confirmation, orthogonal assay, cell-based, automated electrophysiology. shares compounds with KCNQ1 inh. KCNQ1-CHO cells, automated patch clamp current. calls only at 10 µM. 490 compounds, 20% hits. AID 624120, 2012;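 active = KCNQ1 current drop exceeding 3 SD of negative control wells, seen in both duplicate runs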;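 note: steady state current during a 2 s step from -80 to +40 mV; negative values mean current inhibition and positive values mean potentiation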
KCNQ2 spec – KCNQ2 channel inhibition, selectivity assay for KCNQ1 inhibitor project, cell-based | KCNQ2 cells, FluxOR thallium flux fluorescence | AID 651746, 2012 | shares compounds with KCNQ1 inh | inhibition, % at 10 µM | 1,600 compounds, 71% hits;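 active = mean percent inhibition of the KCNQ2 thallium signal more than 5 SD above the buffer-only control wells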;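 note: KCNQ2 expressed in CHO cells; 0% = buffer control wells and 100% = XE-991 inhibitor control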
KCNQ1-KCNE1 inh – KCNQ1/KCNE1 channel inhibition, selectivity assay for KCNQ1 inhibitor project, CHO-K1 cells, thallium flux, FluxOR | shares compounds with KCNQ1 inh | FluxOR thallium flux fluorescence | inhibition, % at 10 µM | 1,600 compounds, 77% hits;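 active = mean percent inhibition of duplicate wells above the buffer-only control mean plus 3 SD of those controls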;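 note: 0% = buffer only wells and 100% = XE-991 inhibitor control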
An asterisk follows results filed as active; i = inactive; . = not tested or not shown; + = active, no number.

SMILES | KCNQ1 inh | KCC2 mod | KCNK3 inh | hERG protect | KCNQ1 act | KCNK9 inh | KCNQ1 block val | CHO Tl flux | KCNQ2 spec | KCNQ1-KCNE1 inh | others
O=C(c1ccc(COc2ccc3c(c2)CCC3)o1)N1CCN(c2ccccc2)CC1 | i | . | i | -4.5 | i | i | . | . | . | .
O=C(Nc1cccc(Cl)c1)N(CCCN1CCOCC1)Cc1ccccc1F | 11* | . | i | -13.1 | i | i | 78.5* | 0.512 | 106.3%* | 71.0%*
c1ccc(CC2CCN(c3ncnc4sccc34)CC2)cc1 | 8* | -2.77 | i | -32.1 | i | i | 136.5* | 0.335* | 89.0%* | 175.5%*
O=C(O)c1ccccc1NC(=O)c1cc(-c2ccccc2)nc2ccccc12 | 7* | . | i | -31.4 | i | i | 70.0* | 0.485 | 81.7%* | 119.5%*
O=C(OCCN1C(=O)c2cccc3c(N4CCOCC4)ccc(c23)C1=O)c1ccc(Cl)cc1 | 10* | i | i | -18.6 | i | i | + | 0.0875* | i | i
C=CCNC(=O)/C(C#N)=C/c1ccccc1[N+](=O)[O-] | i | 0.371 | i | -10.7 | i | i | . | . | . | .
COc1ccc(C(CCNCc2ccc(F)cc2)c2ccc(F)cc2)cc1 (stereo not drawn) | i | 1.89 | i | -14.7 | i | i | . | . | . | .
CCc1ccc(-c2ccc3nnc(SCC(=O)NCC4CCCO4)n3n2)cc1 (stereo not drawn) | i | . | i | -9.9 | i | i | . | . | . | .
CCOC(=O)CCS(=O)(=O)c1nc(-c2ccccc2)cc(C(F)(F)F)n1 | i | 0.0362 | i | -15.3 | i | i | . | . | . | .
CCC(=O)NC(c1cccc([N+](=O)[O-])c1)c1c(O)ccc2ccccc12 (stereo not drawn) | i | 0.373 | i | -15.2 | i | i | . | . | . | .
CS(=O)(=O)N(CC(=O)O)c1ccc(C23CC4CC(CC(C4)C2)C3)cc1 | i | . | i | -6.8 | i | i | . | . | . | .
Cc1cc(C)n(/N=C/c2ccccc2O)c(=O)c1 | i | -0.173 | i | -9.8 | i | i | . | . | . | .
Cc1ccc(NS(=O)(=O)c2cccc(C(=O)N/N=C/c3c(C)nn(-c4ccccc4)c3N3CCCC3)c2)c(C)c1 | i | -0.00625 | i | -4.5 | i | i | . | . | . | .
CS(=O)c1ccc(-n2c(=O)n(Cc3ccccc3)c(=O)c3[nH]cnc32)cc1 (stereo not drawn) | i | . | i | -4.8 | i | i | . | . | . | .
Cn1c(=O)c2nc(-c3ccccc3)c(-c3ccccc3)nc2n(C)c1=O | i | . | i | -4.3 | i | i | . | . | . | .
COC(=O)CCS(=O)(=O)c1nc(-c2ccccc2)cc(C(F)(F)F)n1 | 8* | . | i | -15.9 | i | i | 26.5* | 0.458 | 80.3%* | 61.5%*
CN1C2CCC1/C(=C/c1cccn1C)C(=O)/C2=C\c1cccn1C | 17* | i | i | -45.6 | i | i | + | 0.142* | i | i
Cc1ccc(OCC(O)CN2CCC(Cc3ccccc3)CC2)c(C)c1 (stereo not drawn) | 7* | . | i | -17.4 | i | i | 31.0* | 0.443 | 76.3%* | 63.0%*
O=C(NC1CCCCC1)N1CCSC1=Nc1ccccc1 | 10* | -0.554 | i | -20.2 | i | i | 103.0* | 0.41 | 109.7%* | 111.0%* | KCNQ1 ephys val=i
CN(CC(=O)Nc1sccc1C#N)C1CCCCC1 | i | 0.454 | i | -5.0 | i | i | . | . | . | .
COc1ccccc1-c1ccc(SCc2cccc(C)c2)nn1 | 11* | 0.145 | i | -24.8 | i | i | 0.0 | 0.488 | 60.0%* | i
CCCCNC(=O)C(C#N)c1nc2ccccc2nc1N1CCN(Cc2ccc3c(c2)OCO3)CC1 (stereo not drawn) | . | . | i | . | . | . | . | . | . | .
COc1cccc(/C=N/n2c(SC)nnc2-c2ccccc2)c1OC | i | . | i | -11.9 | i | i | . | . | . | .
CN(Cc1ccccc1)S(=O)(=O)c1ccc(NS(=O)(=O)Cc2ccccc2)cc1 | 8* | . | i | -17.4 | i | i | 130.5* | 0.374* | 118.3%* | 92.5%*
COc1ccc(NS(=O)(=O)c2ccc(-c3coc(C)n3)cc2)cc1OC | 8* | . | i | -13.0 | i | i | 124.0* | 0.516 | 83.7%* | 36.5%* | KCNQ1 ephys val=i
SMILES | KCNQ1 inh | KCC2 mod | KCNK3 inh | hERG protect | KCNQ1 act | KCNK9 inh | KCNQ1 block val | CHO Tl flux | KCNQ2 spec | KCNQ1-KCNE1 inh | others
CC(=O)c1ccc2c(c1)N(CCCN(C)C)c1ccccc1S2 | . | . | i | . | . | . | . | . | . | .
CCCCN(CC)c1nc(N)c2c(N)nc(OCC)cc2c1C#N | i | . | i | -8.2 | i | i | . | . | . | .
CN(C)S(=O)(=O)N1CCN(c2ccc(Cl)cc2)CC1 | i | . | i | -6.2 | i | i | . | . | . | .
Cc1nc(Sc2ccccc2)c(C#N)cc1-c1ccccc1 | 6* | 0.0581 | i | -17.0 | i | i | 95.0* | 0.417 | 105.3%* | 135.5%* | KCNQ1 ephys val=+
COc1ccc(Nc2cc(C)nc(NCc3ccccc3)n2)cc1 | 8* | 0.052 | i | -28.0 | i | i | 124.0* | 0.373* | 89.0%* | 97.5%*
O=C(Nc1ccccc1)Nc1ccccc1NS(=O)(=O)c1cccs1 | 10* | -0.485 | i | -21.2 | i | i | 64.0* | 0.511 | 63.7%* | i
C=CCNC(=O)N[C@@H](Cc1ccccc1)C(=O)OC | i | 1.41 | i | -5.9 | i | i | . | . | . | .
Cc1c2ccccc2nc2c(F)c(NCCO)c(F)c(F)c12 | 6* | i | i | -23.7 | i | i | 177.5* | 0.151* | i | i
O=C(Nc1nc2ccccc2[nH]1)c1ccc(Cl)c(S(=O)(=O)N2CCCC2)c1 | 11* | -0.865 | i | -9.1 | i | i | 0.0 | 0.502 | i | 35.5%*
